In all, about 330,000 compounds went through this assay and about 2,400 (0.73%) were called active. The calls were made as follows: active = inhibition of at least 40% at 20 µM; inactive = the rest. Only a selection was taken, and actives are over-represented in it overall.

For orientation: inhibition means the relative decrease from the control value, in per cent.

Sequence of Apoptotic protease-activating factor 1 (Homo sapiens) (O14727 whole entry, looked up): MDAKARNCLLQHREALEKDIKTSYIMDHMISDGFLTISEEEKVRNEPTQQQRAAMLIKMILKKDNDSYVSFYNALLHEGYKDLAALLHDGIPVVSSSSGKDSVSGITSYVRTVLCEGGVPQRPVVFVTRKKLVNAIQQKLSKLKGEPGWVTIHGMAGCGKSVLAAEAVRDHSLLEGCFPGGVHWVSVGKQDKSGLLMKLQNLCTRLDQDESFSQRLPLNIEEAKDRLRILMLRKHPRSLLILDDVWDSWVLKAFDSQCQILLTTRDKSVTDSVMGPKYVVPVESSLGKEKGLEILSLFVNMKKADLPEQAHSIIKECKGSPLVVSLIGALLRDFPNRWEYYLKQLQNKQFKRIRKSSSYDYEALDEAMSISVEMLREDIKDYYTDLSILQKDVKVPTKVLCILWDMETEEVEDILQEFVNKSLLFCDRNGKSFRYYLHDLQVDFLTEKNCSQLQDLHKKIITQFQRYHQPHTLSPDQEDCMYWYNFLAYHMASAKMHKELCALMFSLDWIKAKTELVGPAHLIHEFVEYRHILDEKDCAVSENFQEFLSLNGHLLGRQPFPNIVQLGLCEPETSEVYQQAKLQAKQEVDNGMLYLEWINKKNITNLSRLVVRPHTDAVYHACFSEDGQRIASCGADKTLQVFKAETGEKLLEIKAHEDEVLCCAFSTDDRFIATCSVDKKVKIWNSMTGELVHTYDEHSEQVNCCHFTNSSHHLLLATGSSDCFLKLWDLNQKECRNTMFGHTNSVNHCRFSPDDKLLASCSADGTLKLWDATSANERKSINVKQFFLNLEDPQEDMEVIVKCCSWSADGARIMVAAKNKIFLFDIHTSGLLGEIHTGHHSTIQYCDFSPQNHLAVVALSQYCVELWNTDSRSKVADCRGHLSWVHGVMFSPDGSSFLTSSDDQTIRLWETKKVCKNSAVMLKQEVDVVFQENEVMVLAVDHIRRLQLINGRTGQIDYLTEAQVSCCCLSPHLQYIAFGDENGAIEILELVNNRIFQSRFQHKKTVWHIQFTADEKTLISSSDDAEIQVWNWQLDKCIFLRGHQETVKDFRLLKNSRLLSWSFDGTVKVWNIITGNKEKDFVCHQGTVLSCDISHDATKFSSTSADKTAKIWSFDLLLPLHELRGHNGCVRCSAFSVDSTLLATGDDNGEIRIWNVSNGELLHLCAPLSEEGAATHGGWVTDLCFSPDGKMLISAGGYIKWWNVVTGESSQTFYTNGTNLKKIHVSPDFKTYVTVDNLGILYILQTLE

In this assay the target is Apoptotic protease-activating factor 1 (Homo sapiens) (UniProt O14727). Kind of assay: blockers of Apaf-1-driven caspase-3 activation – biochemical, DEVD-Rh110 fluorescence, uHTS, primary screen (AID 489030).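 Also: plate controls were DMSO wells for no effect and DEVD-CHO caspase inhibitor wells for full effect.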 The conditions noted are these: reconstituted apoptosome caspase-3 activity, at 20 µM, active compounds read high. Put shortly:
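System: reconstituted apoptosome with Apaf-1, cytochrome c, caspase-9, procaspase-3, dATP; Signal: Rh110 fluorescence intensity; Schedule: 30 min compound preincubation, 50 min activation, room temperature; Reagent: cytochrome c trigger plus (Z-DEVD)2-Rh110 caspase-3 substrate.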
For `CC(C)Cn1c(N)c(C(=O)NCc2cccs2)c2nc3ccccc3nc21`, the inhibition is 63.4% (active).

As to `Cc1cc2oc(=O)cc(CN3CCN(Cc4ccccc4)CC3)c2cc1C`, the inhibition is 17.9% (inactive).

With `CC[N+](C)(CC)CCC[n+]1c(-c2ccccc2)c2cc(N)ccc2c2ccc(N)cc21`, the inhibition is 98.2% (active).

With `COC(=O)c1nn(-c2cccc(Cl)c2)ccc1=O`, the inhibition was -6.21% (inactive).

In the case of `C#CCOCCOCCOCCNc1nc(N2CCN(C(=O)C([C@@H](C)CC)n3cc(C(N)COC(=O)C(F)(F)F)nn3)CC2)nc(N2CCN(C(=O)[C@H](CCCCN)n3cc(C(N)CC(C)C)nn3)CC2)n1` (stereo partly specified), the inhibition is 4.38% (inactive).

Take `COC(=O)CCCCCN1C(=O)NC(c2ccc(-c3ccccc3)cc2)C(C(=O)OCc2ccccc2)=C1C` (stereo unspecified): the inhibition was 19.3% (inactive).

In the case of `CCN(c1ccc2c(c1)OCO2)S(=O)(=O)c1cc(Br)cc2c1N(C(=O)C1CC1)CC2`, the inhibition was 21.5% (inactive).

`O=C1NNC(c2ccccc2)=N/C1=C\c1ccc(Cl)cc1`: the inhibition was 50.6% (active).

`CCN1C[C@@H]2[C@@H]3C(=O)N(Cc4ccccc4)C(=O)[C@@H]3[C@](Cc3ccccc3)(C(=O)OC)N2C1=NC1CCCCC1`: the inhibition is 41.2% (active).

As for `COc1cc(C2C(C(=O)c3cccs3)=C(O)C(=O)N2CCN2CCOCC2)ccc1OCCC(C)C` (stereo unspecified), the inhibition is 6.88% (inactive).

Regarding `COc1ccc(NC(=O)CN(C)S(=O)(=O)c2ccccc2)cc1OC`, the inhibition was -3.33% (inactive).

For `COCCNc1nc(-n2nc(C)cc2C)nc2sc3c(c12)CCCC3`, the inhibition is 8.1% (inactive).

With `O=c1cc(N2CCCCC2)c(-c2ccccc2)nn1Cc1cccc(F)c1`, the inhibition is 44% (active).

On to `COc1cc(OC)cc(-c2c(-c3cccs3)c3cc(-c4ccc(OC)cc4F)ccc3n2C)c1`, for which the inhibition is 11.7% (inactive).

`CCCCNC(=O)C(C)N(CCN(C)C)C(=O)CCCCCN1C(=O)NC(c2ccc(Cl)cc2)C(C(=O)OCc2ccccc2)=C1C` (stereo unspecified): the inhibition was 67.1% (active).

In the case of `CC(C)=CC(=O)Nc1nnc(-c2ccc(F)cc2)s1`, the inhibition is 0.969% (inactive).

`CCOC(=O)c1ccc2c(c1)nc(SCC(=O)NC(C)C)n2CC`: the inhibition was -14.5% (inactive).

Take `COc1ccc(C(CNC(=O)c2ccc(S(=O)(=O)Nc3ccccc3F)cc2)N(C)C)cc1` (stereo unspecified): the inhibition is 56.5% (active).

As to `COC(=O)c1ccccc1NC(=O)CN(Cc1ccccc1)S(C)(=O)=O`, the inhibition is -17.6% (inactive).

As to `CCn1cc(CN2CCC(C(=O)Nc3cccc(-c4cccc(Cl)c4)c3)CC2)c(C)n1`, the inhibition is 40.5% (active).

Consider `CN(CC(=O)Nc1ccc(F)cc1)C(=O)c1ccc(-c2ccc(Cl)cc2)o1`, for which the inhibition was 22% (inactive).

With `CC(C)OC(=O)C(C#N)c1nc2ccccc2nc1N1CCN(Cc2ccccc2)CC1` (stereo unspecified), the inhibition is 10.2% (inactive).

As to `CCCOC(=O)c1c(NC(=O)c2cnn3c2NC(c2ccccc2)CC3C(F)(F)F)sc2c1CCCC2` (stereo unspecified), the inhibition was -7.9% (inactive).

Take `C/C(=N\NC(=O)CSc1nc2ccccc2c(=O)n1-c1ccccc1C)c1cccs1`: the inhibition is 19.1% (inactive).

With `Clc1ccc(CSc2nnc3c(n2)[nH]c2ccccc23)cc1`, the inhibition was 11.3% (inactive).

On to `COC(=O)c1ccc(NC(=O)c2cc3c(CO)cnc(C)c3oc2=Nc2cccc(C(N)=O)c2)cc1`, for which the inhibition was -28.9% (inactive).

As for `CCOC(=O)c1ccc(Nc2cc3ccccc3c(=O)[nH]2)cc1`, the inhibition was 92.5% (active).

In the case of `CCC(=O)Nc1ccc(Nc2nc(Cl)nc(Nc3ccc(NC(=O)CC)cc3)n2)cc1`, the inhibition was -8.45% (inactive).

`COc1ccc(C(CNC(=O)c2ccc(NS(=O)(=O)c3ccc(F)c(C)c3)cc2)N(C)C)cc1` (stereo unspecified): the inhibition is 26% (inactive).

As to `O=C(CO/N=C/c1ccccc1OC(F)F)NC1CCCC1`, the inhibition was 0.277% (inactive).

`COc1ccccc1N=C1SC(C)CN1C(=O)C1CCC1` (stereo unspecified): the inhibition is 3.12% (inactive).

As to `C=CCOc1c(Br)cc(/C=N\n2nnnc2N)cc1OC`, the inhibition was 2.56% (inactive).

On to `Cc1ccc(NC(=O)C(C)c2cccc(C(=O)c3ccccc3)c2)cc1` (stereo unspecified), for which the inhibition is -10.9% (inactive).

Regarding `Cc1cc(C)c(NC(=O)C[N+](C)(C)CC(O)COc2cccc3ccccc23)c(C)c1` (stereo unspecified), the inhibition was 12.4% (inactive).

Regarding `CC(C)[C@@H]1COC(c2cccc(C3=N[C@H](C(C)C)CO3)c2)=N1`, the inhibition was 9.42% (inactive).

As to `Cc1c(-c2nn(C)c(=O)c3ccccc23)oc2ccc(F)cc2c1=O`, the inhibition was 82% (active).

As to `CCOc1c(Br)cc(/C=C2\C(=O)N(CCC#N)N=C2C)cc1OC`, the inhibition is 75.9% (active).

Consider `CN(Cc1ccccc1)C(=O)c1ccc(NC2=NC3CS(=O)(=O)CC3S2)cc1` (stereo unspecified), for which the inhibition is -0.97% (inactive).

Regarding `CCC(CO)Oc1cc(NC(=O)c2cccc3ccccc23)c2ncn(C(C)C)c2c1` (stereo unspecified), the inhibition is 29.6% (inactive).

On to `O=C(Nc1cccc(-c2cccc(Cl)c2)c1)C1CCN(C2CCC2)CC1`, for which the inhibition is 25.3% (inactive).

`COc1cc(CC(=O)N/N=C/c2ccccc2)c([N+](=O)[O-])cc1OC`: the inhibition is 8.78% (inactive).

In the case of `O=C(Nc1ccccc1C(=O)O)c1cc(S(=O)(=O)N2CCCCC2)cs1`, the inhibition was -2.29% (inactive).

Regarding `O=C(COc1ccccc1[N+](=O)[O-])N/N=C/c1ccc[nH]1`, the inhibition was -17.6% (inactive).

Take `Cn1cncc1C#Cc1c(-c2ccsc2)sc2ccccc12`: the inhibition is 33.5% (inactive).

For `COc1ccc(OCCNC(=O)c2cc(C3CC3)nc3c2cnn3C(C)C)cc1`, the inhibition was 15% (inactive).

Take `O=C(N/N=C\c1cccnc1)c1cc(-c2ccccc2)nc2c(Cl)cccc12`: the inhibition was 40.1% (active).

As to `O=C(c1ccccc1)c1cccn1CC(=O)N1CCN(c2ccc(F)cc2)CC1`, the inhibition is 5.66% (inactive).

Take `CCOC(=O)N1CCN(C(=O)COCc2cc(-c3ccc4c(c3)OCO4)on2)CC1`: the inhibition was 15.6% (inactive).

For `CCOc1cc(-c2nc3cc(C)ccn3c2NCC2CCCO2)ccc1O` (stereo unspecified), the inhibition is 9.28% (inactive).

`O=C(O/N=C(/c1ccccc1)c1ccncc1)c1ccccc1[N+](=O)[O-]`: the inhibition was -9.34% (inactive).

`CCCC[C@@H]1CN=C(N)N1CCc1cccc(F)c1`: the inhibition is 4.48% (inactive).

As for `CCc1nnc(SCc2cccc(F)c2)nc1CC`, the inhibition was 14.3% (inactive).

Regarding `CCN(C(=O)C1CCCN(c2nc(-c3ccc(OC)cc3)no2)C1)c1ccc(OC)cc1` (stereo unspecified), the inhibition is 12.2% (inactive).

Turning to `COc1ccc(S(=O)(=O)/N=C2\C=C(NS(=O)(=O)c3ccccc3)C(=O)c3ccccc32)cc1`, the inhibition is 79.2% (active).

Take `CCC(CO)Oc1cc(NCc2ccccc2)c2ncn(C3CCCC3)c2c1` (stereo unspecified): the inhibition is 32.6% (inactive).

For `O=[N+]([O-])c1c(NCCO)cc(Sc2nc3ccccc3s2)c2nonc12`, the inhibition is 90.7% (active).

For the compound `CCCCN1C(=S)NC[C@@H]1C(C)CC` (stereo partly specified), the inhibition is 1.66% (inactive).

Regarding `CCOC(=O)C1CCN(S(=O)(=O)c2c(C)noc2C)CC1`, the inhibition is 1.33% (inactive).

With `CCOc1c2ccc(C(=O)NC3CCCc4ccccc43)cc2nn1CC` (stereo unspecified), the inhibition is 5.11% (inactive).

As to `CCN1C(=NCC(C)C)N[C@@H](CCc2ccccc2)[C@H](C(=O)NCC(C)C)[C@H]1C`, the inhibition was 4.1% (inactive).

As to `CN(C)c1ccc(/C=N/Nc2cc(N3CCOCC3)nc(N3CCOCC3)n2)cc1`, the inhibition is 1.31% (inactive).

The values above are taken from PubChem BioAssay AID489030 (Sanford-Burnham Center for Chemical Genomics, 2010).
